This passage reports inhibition and Activity results from ChEMBL document CHEMBL1165941, “Design and synthesis of 2,4-disubstituted polyhydroquinolines as prospective antihyperglycemic and lipid modulating agents” (Bioorg Med Chem, 2010).

Active and inactive are the calls of the source. No cut-off for these calls is given here.

Assay [1] has as its target T1, Tyrosine-protein phosphatase non-receptor type 1 (Homo sapiens) (UniProt P18031).
T1 sequence (whole entry): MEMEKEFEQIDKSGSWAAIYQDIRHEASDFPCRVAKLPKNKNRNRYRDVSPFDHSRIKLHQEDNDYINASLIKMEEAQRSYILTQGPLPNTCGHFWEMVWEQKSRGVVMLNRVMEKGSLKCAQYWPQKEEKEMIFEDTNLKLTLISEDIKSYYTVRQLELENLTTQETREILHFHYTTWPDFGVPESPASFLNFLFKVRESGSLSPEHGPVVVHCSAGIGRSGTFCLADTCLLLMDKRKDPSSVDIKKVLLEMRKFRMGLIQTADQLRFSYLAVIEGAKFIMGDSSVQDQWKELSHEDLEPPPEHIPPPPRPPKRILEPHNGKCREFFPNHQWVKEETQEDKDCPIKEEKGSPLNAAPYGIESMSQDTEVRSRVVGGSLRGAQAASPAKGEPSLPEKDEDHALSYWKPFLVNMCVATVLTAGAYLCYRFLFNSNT
The assay is described as follows: Inhibition of PTP1B assessed as p-nitrophenolate ion production at 100 uM pretreated for 10 mins measured after 30 mins. The method in brief: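 PTP1B was preincubated 10 min with compound, with and without 0.01% Triton X-100. Substrate was 10 mM pNPP in 50 mM HEPES pH 7.0 with 1 mM DTT and 2 mM EDTA. After 30 min at 37 °C the reaction was stopped with 0.1 N NaOH and A410 was read. Product was calculated with ε 1.78×10⁴ M⁻¹cm⁻¹. Sodium orthovanadate served as standard. IC50 came from dose–response curves.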

In assay [2] the test system is Rattus norvegicus. The assay is described as follows: Antihyperglycemic activity in Charles Foster-Wistar albino rat sucrose loaded model assessed as decrease of blood glucose level at 100 mg/kg, po administered 30 mins before glucose challenge measured up to 120 mins by glucometer. The class given is functional. Set-up: scale not given: the % may be the effect or the level left. As to conditions: in the assay text read “Sprague-Dawley” for “Charles Foster-Wistar”. The method in brief:
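Sprague–Dawley male rats with blood glucose 60–80 mg/dl, 5–6 per group, received 100 mg/kg orally as a suspension in 1.0% gum acacia; controls received vehicle. Sucrose 10.0 g/kg was given orally 30 min later. Glucose was read by glucometer at 30, 60, 90 and 120 min. Food was withheld. Percent activity came from AUC versus control.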

The target in assay [3] is T2, Glucose-6-phosphatase catalytic subunit 1 (Homo sapiens) (UniProt P35575).
T2 sequence (whole entry): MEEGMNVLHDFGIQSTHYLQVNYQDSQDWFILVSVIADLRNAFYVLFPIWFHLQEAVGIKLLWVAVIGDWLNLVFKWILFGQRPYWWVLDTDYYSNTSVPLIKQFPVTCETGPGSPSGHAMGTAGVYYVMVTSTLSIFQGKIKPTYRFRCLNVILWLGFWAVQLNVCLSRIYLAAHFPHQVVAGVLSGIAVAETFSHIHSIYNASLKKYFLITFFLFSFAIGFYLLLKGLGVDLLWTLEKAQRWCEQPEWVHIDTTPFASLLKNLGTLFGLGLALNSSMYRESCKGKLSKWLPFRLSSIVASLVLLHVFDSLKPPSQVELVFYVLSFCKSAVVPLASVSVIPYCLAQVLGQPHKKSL
The assay is described as follows: Inhibition of glucose-6-phosphatase assessed as inositol phosphate release at 100 uM after 30 mins. The settings on record: in the assay text read “inorganic phosphate” for “inositol phosphate”. The procedure, abridged: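 Glucose-6-phosphatase was assayed in 0.3 M citrate pH 6.0 with 28 mM EDTA, 14 mM NaF, 200 mM glucose-6-phosphate and enzyme protein. After 30 min at 37 °C the reaction was stopped with 10% TCA. Activity was expressed as µmol Pi released per min per mg protein.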

Assay [4] in a line: Inhibition of alpha-glucosidase at 100 uM after 3 mins. The procedure, abridged:
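α-Glucosidase (0.1 mg/mL, purified) was assayed in 67 mM sodium phosphate pH 6.8 with 1.0 mg/mL glutathione. The reaction was started with 3.0 mg/mL pNPG and followed at 405 nm every 30 s for 3 min.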

Assay [5] is described as follows: Inhibition of glycogen phosphorylase assessed as […] phosphate release at 100 uM after 30 mins. The procedure, abridged: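 Glycogen phosphorylase was incubated with glycogen, glucose-1-phosphate, NaF and 5′-AMP for 30 min at 37 °C. The reaction was stopped with 10% TCA and 0.1 M sodium acetate. Samples were held overnight at 4 °C, then released Pi was measured.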

Assay [6] deals with Dipeptidyl peptidase 4 (Homo sapiens) (UniProt P27487). In words: Inhibition of DPP4 at 100 uM after 15 mins by spectrofluorimeter. The method in brief:
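DPP-IV activity was measured at 37 °C as Gly-Pro-AMC (30 µM) cleavage in Tris–HCl pH 7.4 with test compound. Fluorescence was read at excitation 355 nm and emission 460 nm. The initial rate was taken over the first 15 min.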

Assay [7] has as its system Rattus norvegicus. The assay is described as follows: Antihyperglycemic activity in Sprague-Dawley albino rat streptozotocin-induced beta-cell damaged diabetic model assessed as decrease of blood glucose level at 100 mg/kg, po administered 30 mins before glucose challenge measured after 24 hrs by glucometer. Set-up: scale not given: the % may be the effect or the level left. The format is functional. The method in brief: (§1)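 Rats were made diabetic with streptozotocin 60 mg/kg ip in 100 mM citrate pH 4.5 after an overnight fast. Animals with glucose 144–270 mg/dl at 48 h were used, 5–6 per group. Compounds were given 100 mg/kg orally in 1.0% gum acacia. Sucrose 2.5 g/kg followed 30 min later. Glucose was read by glucostrips up to 300 min and at 24 h. Non-responders were excluded. Percent activity came from AUC versus control.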

Assay [8] has as its system Rattus norvegicus. In words: Antihyperglycemic activity in Sprague-Dawley albino rat streptozotocin-induced beta-cell damaged diabetic model assessed as decrease of blood glucose level at 100 mg/kg, po administered 30 mins before glucose challenge measured after 5 hrs by glucometer. Set-up: scale not given: the % may be the effect or the level left. The format is functional. The procedure, abridged: as §1

Dipeptidyl peptidase 4 (Homo sapiens), sequence (P27487 whole entry, looked up): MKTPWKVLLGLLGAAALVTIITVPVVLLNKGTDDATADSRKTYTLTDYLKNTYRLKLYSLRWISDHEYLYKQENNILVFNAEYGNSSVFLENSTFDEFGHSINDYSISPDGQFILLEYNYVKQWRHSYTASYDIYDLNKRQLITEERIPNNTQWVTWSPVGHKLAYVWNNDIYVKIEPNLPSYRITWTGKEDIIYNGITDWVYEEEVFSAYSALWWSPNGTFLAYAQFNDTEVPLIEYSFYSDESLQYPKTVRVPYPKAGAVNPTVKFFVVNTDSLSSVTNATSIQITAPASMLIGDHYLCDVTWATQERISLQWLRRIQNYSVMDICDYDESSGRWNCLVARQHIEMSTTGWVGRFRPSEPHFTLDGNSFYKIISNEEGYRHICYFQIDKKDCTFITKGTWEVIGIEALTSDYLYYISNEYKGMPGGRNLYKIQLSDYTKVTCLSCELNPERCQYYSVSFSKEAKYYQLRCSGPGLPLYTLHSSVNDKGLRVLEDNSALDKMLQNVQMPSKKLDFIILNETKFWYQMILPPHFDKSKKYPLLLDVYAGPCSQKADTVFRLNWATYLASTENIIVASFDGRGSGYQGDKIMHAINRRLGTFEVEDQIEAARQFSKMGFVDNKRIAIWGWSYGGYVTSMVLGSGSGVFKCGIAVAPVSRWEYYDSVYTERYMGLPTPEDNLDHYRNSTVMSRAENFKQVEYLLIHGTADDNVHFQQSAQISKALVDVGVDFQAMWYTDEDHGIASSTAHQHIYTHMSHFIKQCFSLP

For `CCOC(=O)C1=CC(c2ccc(Cl)cc2)C2=C(CC(C)(C)CC2=O)N1` (stereo not given), the inhibition is 53.8% in assay [1], 11.3% in assay [3], 56.7% in assay [5] and 12.5% in assay [6]. The Activity in the assay on Rattus norvegicus [2] stood at 11.4%. The inhibition result in assay [4] is “inactive”.
As to `O=C1CCCC2=C1C(c1ccccc1)C=C(c1ccccc1)N2` (stereo not given), the inhibition in assay [1] worked out at 51.2%; in assay [5], 21.8%. The Activity with Rattus norvegicus [2] was found to be 19.7%; in the assay on Rattus norvegicus [7], 13.8%; in the assay on Rattus norvegicus [8], 15.1%. The inhibition result in assay [3], in assay [4] and in assay [6] was “inactive” throughout.
In the case of `COc1ccc(-c2cc(-c3ccccc3)nc3c2C(=O)CC(C)(C)C3)cc1`, the inhibition in assay [1] turned out to be 9.1%; in assay [5] it was 31.1%; in assay [6] it was 22%. For the same compound, the result with Rattus norvegicus [2] (Sprague-Dawley albino) was inactive. Further, the inhibition result in assay [3] and in assay [4] was “inactive” in each case.
Regarding `CCOC(=O)C1=CC(c2ccccc2)C2=C(CC(C)(C)CC2=O)N1` (stereo not given), the inhibition amounted to 43.3% in assay [1] and 49.5% in assay [5]. Moreover, the figures for the Activity in the assay with Rattus norvegicus [2], with Rattus norvegicus [7] and in the assay with Rattus norvegicus [8] were 16.6%, 11.3% and 7.1%, respectively. In addition, the inhibition entry in assay [3], in assay [4] and in assay [6] was “inactive” in each case.
SODIUM ORTHOVANAD came in with an inhibition in assay [6] of 57.8%.
For `CN(C)C(=N)NC(=N)N` [METFORMIN], the Activity in the assay on Rattus norvegicus [2] came out at 13.5%; in the assay on Rattus norvegicus [7] it was 20.2%; with Rattus norvegicus [8], 18%.
For the compound `CCOC(=O)C1(O)CC(c2ccccc2)C2=C(CC(C)(C)CC2=O)O1` (stereo not given), the inhibition in assay [1] was determined as 21.3%. Further, the result in the assay with Rattus norvegicus [2] (Sprague-Dawley albino) was inactive. The inhibition result in assay [3], in assay [4], in assay [5] and in assay [6] was “inactive” each time.
As to `CCOC(=O)C1=CC(c2ccc(OC)cc2)C2=C(CC(C)(C)CC2=O)N1` (stereo not given), the inhibition in assay [1] amounted to 66.7%; in assay [3] it was 23.8%; in assay [5], 40.4%; in assay [6], 16.5%. Besides, the Activity with Rattus norvegicus [2] was found to be 12.9%. In addition, the inhibition result in assay [4] was “inactive”.
As to `COc1ccc(Cl)cc1C(=O)NCCc1ccc(S(=O)(=O)NC(=O)NC2CCCCC2)cc1` [GLYBURIDE], the Activity worked out at 32.5% in the assay with Rattus norvegicus [2], 28.4% with Rattus norvegicus [7] and 25.6% with Rattus norvegicus [8].
Turning to `CCOC(=O)C1(O)CC(c2ccc(Br)cc2)C2=C(CC(C)(C)CC2=O)O1` (stereo not given), the inhibition in assay [1] amounted to 4.7%; in assay [5] it was 12.3%. Besides, the outcome with Rattus norvegicus [2] (Sprague-Dawley albino) was inactive. In addition, the inhibition result in assay [3], in assay [4] and in assay [6] was “inactive” throughout.
As for `CCOC(=O)C1(O)CC(c2ccc(Cl)cc2)C2=C(CC(C)(C)CC2=O)O1` (stereo not given), the values for the inhibition in assay [1] and in assay [5] were 16.5% and 7.6%, respectively. In addition, the result in the assay with Rattus norvegicus [2] (Sprague-Dawley albino) was inactive. Moreover, the inhibition entry in assay [3], in assay [4] and in assay [6] was “inactive” in each case.
For `CC1(C)CC(=O)c2c(-c3ccc(F)cc3)cc(-c3ccccc3)nc2C1`, the inhibition in assay [1] was 7.9%; in assay [3], 11.1%; in assay [5], 20.3%; in assay [6], 13.1%. For the same compound, the outcome with Rattus norvegicus [2] (Sprague-Dawley albino) was inactive. Also, the inhibition result in assay [4] is “inactive”.
As for `CC1(C)CC(=O)c2c(-c3ccc(Cl)cc3)cc(-c3ccccc3)nc2C1`, the inhibition in assay [1] was 18.6%; in assay [3] it was 11.3%; in assay [5], 13.8%; in assay [6], 29.4%. Further, the outcome in the assay with Rattus norvegicus [2] (Sprague-Dawley albino) was inactive. Also, the inhibition entry in assay [4] was “inactive”.
Consider `CCOC(=O)C1(O)CC(c2ccc(OC)cc2)C2=C(CC(C)(C)CC2=O)O1` (stereo not given), for which, in assay [1], the inhibition worked out at 13.6%. In addition, the outcome in the assay on Rattus norvegicus [2] (Sprague-Dawley albino) was inactive. For the same compound, the inhibition entry in assay [3], in assay [4], in assay [5] and in assay [6] was “inactive” each time.
As for `COc1ccc(C2C=C(c3ccccc3)NC3=C2C(=O)CCC3)cc1` (stereo not given), the inhibition in assay [1] came out at 56.8%; in assay [3] it was 17.3%; in assay [4], 7.3%; in assay [5] it was 13.8%. For the same compound, the values for the Activity in the assay on Rattus norvegicus [2], in the assay on Rattus norvegicus [7] and in the assay with Rattus norvegicus [8] were 29.6%, 19.4% and 17.5%, respectively. For the same compound, the inhibition entry in assay [6] is “inactive”.
Turning to `CC1(C)CC(=O)C2=C(C1)NC(C(=O)O)=CC2c1ccc(F)cc1` (stereo not given), the inhibition in assay [1] was 27%; in assay [3] it was 16.8%; in assay [4], 1.4%; in assay [5], 46.6%. Besides, the Activity is 38.7% with Rattus norvegicus [2], 23.6% with Rattus norvegicus [7] and 27.8% in the assay with Rattus norvegicus [8]. For the same compound, the inhibition entry in assay [6] is “inactive”.
As to `COc1ccc(C2=CC(c3ccccc3)C3=C(CC(C)(C)CC3=O)N2)cc1` (stereo not given), the inhibition in assay [1] turned out to be 53.4%; in assay [3], 8.34%; in assay [4], 22.4%; in assay [5] it was 18.4%. For the same compound, the Activity in the assay with Rattus norvegicus [2] is on record as 17.3%; in the assay on Rattus norvegicus [7], 11.7%; in the assay on Rattus norvegicus [8], 11.9%. Moreover, the inhibition result in assay [6] is “inactive”.
As for `Cc1ccc(C2=CC(c3ccccc3)C3=C(CCCC3=O)N2)cc1` (stereo not given), the inhibition in assay [1] came to 33.3%; in assay [3], 27.7%; in assay [4], 8.3%; in assay [6], 18.8%. In addition, the Activity in the assay on Rattus norvegicus [2] worked out at 13.4%. Also, the inhibition result in assay [5] was “inactive”.
Turning to `CC1(C)CC(=O)C2=C(C1)NC(c1ccccc1)=CC2c1c[nH]c2ccccc12` (stereo not given), the inhibition in assay [1] is 54.5%; in assay [3], 26.7%; in assay [5], 39.7%. Also, the Activity is recorded as 17.3% in the assay on Rattus norvegicus [2], 13.2% in the assay with Rattus norvegicus [7] and 8.1% with Rattus norvegicus [8]. The inhibition entry in assay [4] and in assay [6] was “inactive” in each case.
